{"data": "Results from different studies", "target": "MAP kinase-interacting serine/threonine-protein kinase 2 (MKNK2, Homo sapiens, UniProt Q9HBH9)", "note": "Each line is one published result; the experiments were not run side by side."}
{"Structure (SMILES)": "CC(C)(C)c1nc2c(s1)c1nc(N)ncc1c1ccc(NS(=O)(=O)c3c(F)cccc3F)c(F)c12", "assay": "enzyme activity, inhibitor, radiometric", "conditions": "1 µM", "endpoint": "remaining activity", "value": "98%"}
{"Structure (SMILES)": "CC(C)(O)[C@H]1CC[C@H](Nc2ccc3ncc(-c4cccc(C(F)(F)F)c4)n3n2)CC1", "assay": "enzyme activity, inhibitor", "conditions": "1 µM", "endpoint": "remaining activity", "value": "66.5%"}
{"Structure (SMILES)": "CS(=O)(=O)Nc1cccc(-c2csc(NC(=O)CSc3nc4nccnc4c(=O)n3CCc3ccccc3)n2)c1", "assay": "enzyme activity, inhibitor", "conditions": "10 µM", "endpoint": "inhibition", "value": "-10%"}
{"Structure (SMILES)": "CNC(=O)c1cc(Oc2ccc(NC(=O)Nc3ccc(Cl)c(C(F)(F)F)c3)cc2)ccn1", "assay": "enzyme activity, inhibitor", "conditions": "10 µM", "endpoint": "inhibition", "value": "90%"}
{"Structure (SMILES)": "CC/C(=N\\NC(=O)NCc1cccc(O)c1)c1ccc(O)c(C)c1O", "assay": "enzyme activity, inhibitor", "conditions": "0.1 µM", "endpoint": "inhibition", "value": "-2.9%"}
{"Structure (SMILES)": "CC(=O)C1=C(O)C=C2Oc3c(C(N)=O)c(O)cc(O)c3[C@]2(C)C1=O", "assay": "enzyme activity, inhibitor, radiometric", "conditions": "10 µM", "endpoint": "activity vs control", "value": "0%"}
{"Structure (SMILES)": "COc1cc2c(N3CCN(C(=O)Nc4ccc(OC(C)C)cc4)CC3)ncnc2cc1OCCCN1CCCCC1", "assay": "cell-free assay", "conditions": "0.5 µM", "endpoint": "remaining signal", "value": "99%"}
{"Structure (SMILES)": "Nc1nc(NC2CCCCC2)sc1C(=O)c1ccccc1", "assay": "enzyme activity, inhibitor", "conditions": "10 µM", "endpoint": "remaining activity", "value": "94%"}
{"Structure (SMILES)": "Nc1nc(Nc2ccc(S(N)(=O)=O)cc2)nn1C(=O)c1c(F)cccc1F", "assay": "cell-free assay", "conditions": "0.5 µM", "endpoint": "remaining signal", "value": "95.9%"}
{"Structure (SMILES)": "CC(C)(O)c1cncc(-c2nc3ccc(F)cc3n2C2CC2)c1", "assay": "cell-free assay, competition with immobilised ligand", "conditions": "1 µM", "endpoint": "remaining binding", "value": "100%"}
{"Structure (SMILES)": "COc1cc(Nc2cnc(C#N)c(O[C@H](C)CN(C)C)n2)ncc1-c1cnn(C)c1", "assay": "enzyme activity, inhibitor, radiometric", "conditions": "1 µM", "endpoint": "remaining activity", "value": "98%"}
{"Structure (SMILES)": "FC(F)(F)Oc1cccc(-c2cnc3ccc(-c4ccncc4)nn23)c1", "assay": "enzyme activity, inhibitor, radiometric", "conditions": "5 µM", "endpoint": "activity vs control", "value": "81%"}
{"Structure (SMILES)": "O=C(Nc1cnn(-c2csc(C(=O)NC3COC3)c2)c1)Nc1ccccc1Cl", "assay": "enzyme activity, inhibitor", "conditions": "5 µM", "endpoint": "remaining activity", "value": "99.3%"}
{"Structure (SMILES)": "C[C@@H]1CN(c2cc(-c3nn(C)c4ccc(OC5(C)CC5)cc34)ncn2)C[C@H](C)O1", "assay": "cell-free assay, competition with immobilised ligand", "conditions": "1 µM", "endpoint": "remaining binding", "value": "67%"}
{"Structure (SMILES)": "CCN(CC)c1ccc(C2=NNC(=O)CC2C)cc1[N+](=O)[O-] (centres unmarked)", "assay": "enzyme activity, inhibitor", "conditions": "10 µM", "endpoint": "remaining activity", "value": "25%"}
{"Structure (SMILES)": "Nc1nc(Nc2ccccc2)sc1C(=O)c1c(F)cccc1F", "assay": "enzyme activity, inhibitor", "conditions": "10 µM", "endpoint": "remaining activity", "value": "99%"}
{"Structure (SMILES)": "CN1CC(Oc2cnc(C#N)cc2-c2ccn3nc(NC(=O)C4CC4)cc3c2)C1", "assay": "enzyme activity, inhibitor", "conditions": "1 µM", "endpoint": "inhibition", "value": "5%"}
{"Structure (SMILES)": "Nc1ncnc2occ(-c3ccc(NC(=O)Nc4cc(C(F)(F)F)ccc4F)cc3)c12", "assay": "cell-free assay, inhibitor", "conditions": "20 µM", "endpoint": "remaining signal", "value": "0%"}
{"Structure (SMILES)": "Cc1ccc(Nc2nccc(N(C)c3ccc4c(C)n(C)nc4c3)n2)cc1S(N)(=O)=O", "assay": "enzyme activity, inhibitor", "conditions": "10 µM", "endpoint": "inhibition", "value": "9%"}
{"Structure (SMILES)": "CSc1nc(C)c(-c2ccnc(Nc3ccc(N4CCOCC4)cc3)c2)[nH]1", "assay": "enzyme activity, inhibitor", "conditions": "10 µM", "endpoint": "inhibition", "value": "94.9%"}
{"Structure (SMILES)": "CC1=C(C#N)[C@@H](c2ccc3[nH]nc(C)c3c2)C(C#N)=C(c2ccc(Cl)cc2)N1", "assay": "cell-free assay, competition with immobilised ligand", "conditions": "1 µM", "endpoint": "remaining binding", "value": "90.6%"}
{"Structure (SMILES)": "Cc1ccc(C(=O)Nc2ccc(CN3CCN(C)CC3)c(C(F)(F)F)c2)cc1C#Cc1cnc2cccnn12", "assay": "enzyme activity, inhibitor", "conditions": "23.5 nM", "endpoint": "remaining activity", "value": "33%"}
{"Structure (SMILES)": "CCC(=O)N[C@H]1CC[C@@H](C(=O)N(C)c2ccc(-c3nc4ccccc4o3)cc2)C1", "assay": "cell-free assay, competition with immobilised ligand", "conditions": "1 µM", "endpoint": "remaining binding", "value": "100%"}
{"Structure (SMILES)": "O=C1Nc2ccc(Cl)cc2C1=Cc1cc(Cl)c(O)c(Cl)c1", "assay": "cell-free assay", "conditions": "0.5 µM", "endpoint": "remaining signal", "value": "88.7%"}
{"Structure (SMILES)": "CN([C@@H]1CCc2c(CC(=O)O)c3ccccc3n2C1)S(=O)(=O)c1ccc(F)cc1", "assay": "cell-free assay, competition with immobilised ligand", "conditions": "1 µM", "endpoint": "remaining binding", "value": "100%"}
{"Structure (SMILES)": "CC(C)c1ccc(NC(=O)c2cccs2)c(-c2nc3ccccc3[nH]c2=O)c1", "assay": "enzyme activity, inhibitor", "conditions": "1 µM", "endpoint": "activity vs control", "value": "97%"}
{"Structure (SMILES)": "CO[C@@H](C)c1c(Nc2ccc([C@@H](N(C)C(=O)C3CCS(=O)(=O)CC3)C(F)(F)F)cc2)cnc2cc(Cl)nn12", "assay": "cell-free assay, competition with immobilised ligand", "conditions": "1 µM", "endpoint": "remaining binding", "value": "85%"}
{"Structure (SMILES)": "FC(F)c1nc2ccccc2n1-c1nc(N2CCOCC2)nc(N2CCOCC2)n1", "assay": "enzyme activity, inhibitor", "conditions": "10 µM", "endpoint": "remaining activity", "value": "101%"}
{"Structure (SMILES)": "O=C(N[C@H]1CCCCC/C=C\\C2C[C@@]2(C(=O)O)NC(=O)[C@@H]2C[C@@H](Oc3ccncc3)CN2C1=O)OC1CCCC1 (some centres unmarked)", "assay": "binding, competition with immobilised ligand", "conditions": "1 µM", "endpoint": "remaining binding", "value": "75%"}
{"Structure (SMILES)": "CCN(CC)CCNC(=O)c1c(C)[nH]c(/C=C2\\C(=O)Nc3ccc(F)cc32)c1C", "assay": "enzyme activity, inhibitor", "conditions": "0.3 µM", "endpoint": "inhibition", "value": "-18%"}
{"Structure (SMILES)": "COc1ccc(COc2ccc(Cc3cnc(N)nc3N)cc2OC)cc1", "assay": "cell-free assay", "conditions": "0.5 µM", "endpoint": "remaining signal", "value": "90.6%"}
{"Structure (SMILES)": "CS(=O)(=O)N1CCCC(NC(=O)[C@H](CCC2CCCCC2)NC(=O)c2ccc(CNC(=O)c3cnc4ccccn34)cc2)C1 (some centres unmarked)", "assay": "cell-free assay, competition with immobilised ligand", "conditions": "0.1 µM", "endpoint": "remaining binding", "value": "84%"}
